# System: HEK-293T
# Assay: Multiplex assay against HEK293T
# Format: toxicity, cell-based
# Conditions: human
# Outline: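 Four dyes were applied at seeding to live cells: Hoechst33342, BioTracker Green Microtubule Cytoskeleton Dye, MitoTracker Red and Annexin V Alexa Fluor 680. Imaging after compound addition used a CQ1 microscope at 37°C and 5% CO2. CellPathfinder machine-learning gating then sorted cells into Hoechst high-intensity objects or normal cells, normal cells into healthy, pyknosed or fragmented nuclei, and pyknosed cells into mitotic or apoptotic, with tubulin, mitochondrial-mass and membrane-permeability phenotypes given as per cents of healthy-nucleus cells.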
# [1] = 12 h, 1 µM, compound concentration 1 uM, replicate 1
# [2] = 12 h, 1 µM, compound concentration 1 uM, replicate 2
# [3] = 12 h, 10 µM, compound concentration 10 uM, replicate 1
# [4] = 12 h, 10 µM, compound concentration 10 uM, replicate 2
# [5] = 24 h, 1 µM, compound concentration 1 uM, replicate 1
# [6] = 24 h, 1 µM, compound concentration 1 uM, replicate 2
# [7] = 24 h, 10 µM, compound concentration 10 uM, replicate 1
# [8] = 24 h, 10 µM, compound concentration 10 uM, replicate 2
# [9] = 48 h, 1 µM, compound concentration 1 uM, replicate 1
# [10] = 48 h, 1 µM, compound concentration 1 uM, replicate 2
# [11] = 48 h, 10 µM, compound concentration 10 uM, replicate 1
# [12] = 48 h, 10 µM, compound concentration 10 uM, replicate 2
compound,measurement,setting,value
C[C@@H]1CC(=O)Nc2cccc(-c3ccc4c(c3)c(-c3cnn(C)c3)nn4C)c2N1,Population Apoptotic (%),[1],36%
same,Population Fragmented Nuclei (%),[1],7%
same,Population Healthy Nuclei (%),[1],76%
same,Population Hoechst High Intensity Objects (%),[1],7%
same,Population Membrane Permeable-Phenotype (%),[1],0%
same,Population Mitochondria Different-Phenotype (%),[1],51%
same,Population Mitotic Cells (%),[1],63%
same,Population Normal (%),[1],92%
same,Population Pyknosed Nuclei (%),[1],16%
same,Population Tubulin-Different-Phenotype (%),[1],39%
same,Total Cell Count,[1],305
same,Population Apoptotic (%),[2],60%
same,Population Fragmented Nuclei (%),[2],5%
same,Population Healthy Nuclei (%),[2],77%
same,Population Mitochondria Different-Phenotype (%),[2],65%
same,Population Mitotic Cells (%),[2],39%
same,Population Tubulin-Different-Phenotype (%),[2],26%
same,Total Cell Count,[2],349
same,Population Apoptotic (%),[3],49%
same,Population Fragmented Nuclei (%),[3],8%
same,Population Healthy Nuclei (%),[3],74%
same,Population Hoechst High Intensity Objects (%),[3],5%
same,Population Membrane Permeable-Phenotype (%),[3],0%
same,Population Mitochondria Different-Phenotype (%),[3],72%
same,Population Mitotic Cells (%),[3],50%
same,Population Normal (%),[3],94%
same,Population Pyknosed Nuclei (%),[3],17%
same,Population Tubulin-Different-Phenotype (%),[3],62%
same,Total Cell Count,[3],384
same,Population Apoptotic (%),[4],38%
same,Population Fragmented Nuclei (%),[4],5%
same,Population Healthy Nuclei (%),[4],77%
same,Population Hoechst High Intensity Objects (%),[4],12%
same,Population Mitochondria Different-Phenotype (%),[4],86%
same,Population Mitotic Cells (%),[4],62%
same,Population Normal (%),[4],87%
same,Population Pyknosed Nuclei (%),[4],16%
same,Population Tubulin-Different-Phenotype (%),[4],56%
same,Total Cell Count,[4],345
same,Population Apoptotic (%),[5],38%
same,Population Fragmented Nuclei (%),[5],10%
same,Population Healthy Nuclei (%),[5],74%
same,Population Hoechst High Intensity Objects (%),[5],7%
same,Population Membrane Permeable-Phenotype (%),[5],0%
same,Population Mitochondria Different-Phenotype (%),[5],37%
same,Population Mitotic Cells (%),[5],61%
same,Population Normal (%),[5],92%
same,Population Pyknosed Nuclei (%),[5],14%
same,Population Tubulin-Different-Phenotype (%),[5],20%
same,Total Cell Count,[5],395
same,Population Apoptotic (%),[6],50%
same,Population Fragmented Nuclei (%),[6],8%
same,Population Healthy Nuclei (%),[6],79%
same,Population Hoechst High Intensity Objects (%),[6],6%
same,Population Mitochondria Different-Phenotype (%),[6],48%
same,Population Mitotic Cells (%),[6],50%
same,Population Normal (%),[6],93%
same,Population Pyknosed Nuclei (%),[6],11%
same,Population Tubulin-Different-Phenotype (%),[6],16%
same,Total Cell Count,[6],422
same,Population Apoptotic (%),[7],43%
same,Population Fragmented Nuclei (%),[7],9%
same,Population Healthy Nuclei (%),[7],76%
same,Population Hoechst High Intensity Objects (%),[7],2%
same,Population Membrane Permeable-Phenotype (%),[7],0%
same,Population Mitochondria Different-Phenotype (%),[7],62%
same,Population Mitotic Cells (%),[7],56%
same,Population Normal (%),[7],97%
same,Population Pyknosed Nuclei (%),[7],13%
same,Population Tubulin-Different-Phenotype (%),[7],37%
same,Total Cell Count,[7],472
same,Population Apoptotic (%),[8],57%
same,Population Fragmented Nuclei (%),[8],8%
same,Population Healthy Nuclei (%),[8],72%
same,Population Hoechst High Intensity Objects (%),[8],5%
same,Population Mitochondria Different-Phenotype (%),[8],68%
same,Population Mitotic Cells (%),[8],42%
same,Population Normal (%),[8],94%
same,Population Pyknosed Nuclei (%),[8],19%
same,Population Tubulin-Different-Phenotype (%),[8],28%
same,Total Cell Count,[8],381
same,Population Apoptotic (%),[9],33%
same,Population Fragmented Nuclei (%),[9],11%
same,Population Healthy Nuclei (%),[9],80%
same,Population Hoechst High Intensity Objects (%),[9],1%
same,Population Membrane Permeable-Phenotype (%),[9],0%
same,Population Mitochondria Different-Phenotype (%),[9],23%
same,Population Mitotic Cells (%),[9],66%
same,Population Normal (%),[9],98%
same,Population Pyknosed Nuclei (%),[9],7%
same,Population Tubulin-Different-Phenotype (%),[9],13%
same,Total Cell Count,[9],627
same,Population Apoptotic (%),[10],30%
same,Population Fragmented Nuclei (%),[10],9%
same,Population Healthy Nuclei (%),[10],81%
same,Population Hoechst High Intensity Objects (%),[10],2%
same,Population Mitochondria Different-Phenotype (%),[10],30%
same,Population Mitotic Cells (%),[10],69%
same,Population Normal (%),[10],97%
same,Population Pyknosed Nuclei (%),[10],9%
same,Total Cell Count,[10],593
same,Population Apoptotic (%),[11],43%
same,Population Fragmented Nuclei (%),[11],13%
same,Population Healthy Nuclei (%),[11],80%
same,Population Hoechst High Intensity Objects (%),[11],4%
same,Population Membrane Permeable-Phenotype (%),[11],0%
same,Population Mitochondria Different-Phenotype (%),[11],44%
same,Population Mitotic Cells (%),[11],56%
same,Population Normal (%),[11],95%
same,Population Pyknosed Nuclei (%),[11],6%
same,Population Tubulin-Different-Phenotype (%),[11],16%
same,Total Cell Count,[11],636
same,Population Apoptotic (%),[12],42%
same,Population Fragmented Nuclei (%),[12],12%
same,Population Healthy Nuclei (%),[12],78%
same,Population Hoechst High Intensity Objects (%),[12],2%
same,Population Mitochondria Different-Phenotype (%),[12],53%
same,Population Mitotic Cells (%),[12],57%
same,Population Normal (%),[12],97%
same,Population Pyknosed Nuclei (%),[12],9%
same,Population Tubulin-Different-Phenotype (%),[12],20%
same,Total Cell Count,[12],521
C[C@H](NC(=O)CNC(=O)c1cccc(Cl)c1)c1ccccc1,Population Apoptotic (%),[1],33%
same,Population Fragmented Nuclei (%),[1],5%
same,Population Healthy Nuclei (%),[1],79%
same,Population Hoechst High Intensity Objects (%),[1],8%
same,Population Membrane Permeable-Phenotype (%),[1],0%
same,Population Mitochondria Different-Phenotype (%),[1],39%
same,Population Mitotic Cells (%),[1],66%
same,Population Normal (%),[1],91%
same,Population Pyknosed Nuclei (%),[1],15%
same,Population Tubulin-Different-Phenotype (%),[1],29%
same,Total Cell Count,[1],449
same,Population Apoptotic (%),[2],48%
same,Population Fragmented Nuclei (%),[2],6%
same,Population Healthy Nuclei (%),[2],84%
same,Population Hoechst High Intensity Objects (%),[2],4%
same,Population Mitochondria Different-Phenotype (%),[2],52%
same,Population Mitotic Cells (%),[2],51%
same,Population Normal (%),[2],95%
same,Population Pyknosed Nuclei (%),[2],9%
same,Population Tubulin-Different-Phenotype (%),[2],17%
same,Total Cell Count,[2],384
same,Population Apoptotic (%),[3],41%
same,Population Fragmented Nuclei (%),[3],6%
same,Population Healthy Nuclei (%),[3],76%
same,Population Hoechst High Intensity Objects (%),[3],7%
same,Population Membrane Permeable-Phenotype (%),[3],0%
same,Population Mitochondria Different-Phenotype (%),[3],54%
same,Population Mitotic Cells (%),[3],58%
same,Population Normal (%),[3],92%
same,Population Pyknosed Nuclei (%),[3],17%
same,Population Tubulin-Different-Phenotype (%),[3],39%
same,Total Cell Count,[3],362
same,Population Apoptotic (%),[4],58%
same,Population Fragmented Nuclei (%),[4],7%
same,Population Healthy Nuclei (%),[4],77%
same,Population Hoechst High Intensity Objects (%),[4],13%
same,Population Mitochondria Different-Phenotype (%),[4],61%
same,Population Mitotic Cells (%),[4],41%
same,Population Normal (%),[4],86%
same,Population Pyknosed Nuclei (%),[4],15%
same,Population Tubulin-Different-Phenotype (%),[4],33%
same,Total Cell Count,[4],272
same,Population Apoptotic (%),[5],23%
same,Population Fragmented Nuclei (%),[5],9%
same,Population Healthy Nuclei (%),[5],80%
same,Population Hoechst High Intensity Objects (%),[5],4%
same,Population Membrane Permeable-Phenotype (%),[5],1%
same,Population Mitochondria Different-Phenotype (%),[5],25%
same,Population Mitotic Cells (%),[5],76%
same,Population Normal (%),[5],95%
same,Population Pyknosed Nuclei (%),[5],10%
same,Population Tubulin-Different-Phenotype (%),[5],15%
same,Total Cell Count,[5],646
same,Population Apoptotic (%),[6],45%
same,Population Fragmented Nuclei (%),[6],7%
same,Population Healthy Nuclei (%),[6],84%
same,Population Hoechst High Intensity Objects (%),[6],2%
same,Population Membrane Permeable-Phenotype (%),[6],0%
same,Population Mitochondria Different-Phenotype (%),[6],32%
same,Population Mitotic Cells (%),[6],54%
same,Population Normal (%),[6],97%
same,Population Pyknosed Nuclei (%),[6],7%
same,Population Tubulin-Different-Phenotype (%),[6],9%
same,Total Cell Count,[6],476
same,Population Apoptotic (%),[7],43%
same,Population Fragmented Nuclei (%),[7],9%
same,Population Healthy Nuclei (%),[7],77%
same,Population Hoechst High Intensity Objects (%),[7],4%
same,Population Membrane Permeable-Phenotype (%),[7],0%
same,Population Mitochondria Different-Phenotype (%),[7],39%
same,Population Mitotic Cells (%),[7],56%
same,Population Normal (%),[7],95%
same,Population Pyknosed Nuclei (%),[7],12%
same,Population Tubulin-Different-Phenotype (%),[7],25%
same,Total Cell Count,[7],505
same,Population Apoptotic (%),[8],58%
same,Population Fragmented Nuclei (%),[8],10%
same,Population Healthy Nuclei (%),[8],78%
same,Population Hoechst High Intensity Objects (%),[8],9%
same,Population Mitochondria Different-Phenotype (%),[8],49%
same,Population Mitotic Cells (%),[8],41%
same,Population Normal (%),[8],90%
same,Population Pyknosed Nuclei (%),[8],11%
same,Population Tubulin-Different-Phenotype (%),[8],19%
same,Total Cell Count,[8],303
same,Population Apoptotic (%),[9],19%
same,Population Fragmented Nuclei (%),[9],13%
same,Population Healthy Nuclei (%),[9],80%
same,Population Hoechst High Intensity Objects (%),[9],3%
same,Population Membrane Permeable-Phenotype (%),[9],0%
same,Population Mitochondria Different-Phenotype (%),[9],15%
same,Population Mitotic Cells (%),[9],80%
same,Population Normal (%),[9],96%
same,Population Pyknosed Nuclei (%),[9],5%
same,Population Tubulin-Different-Phenotype (%),[9],12%
same,Total Cell Count,[9],984
same,Population Apoptotic (%),[10],30%
same,Population Healthy Nuclei (%),[10],81%
same,Population Hoechst High Intensity Objects (%),[10],2%
same,Population Membrane Permeable-Phenotype (%),[10],2%
same,Population Mitochondria Different-Phenotype (%),[10],16%
same,Population Mitotic Cells (%),[10],70%
same,Population Normal (%),[10],97%
same,Population Tubulin-Different-Phenotype (%),[10],6%
same,Total Cell Count,[10],606
same,Population Apoptotic (%),[11],44%
same,Population Fragmented Nuclei (%),[11],15%
same,Population Healthy Nuclei (%),[11],77%
same,Population Hoechst High Intensity Objects (%),[11],1%
same,Population Membrane Permeable-Phenotype (%),[11],0%
same,Population Mitochondria Different-Phenotype (%),[11],26%
same,Population Mitotic Cells (%),[11],55%
same,Population Normal (%),[11],98%
same,Population Pyknosed Nuclei (%),[11],7%
same,Population Tubulin-Different-Phenotype (%),[11],18%
same,Total Cell Count,[11],735
same,Population Apoptotic (%),[12],35%
same,Population Fragmented Nuclei (%),[12],19%
same,Population Healthy Nuclei (%),[12],72%
same,Population Hoechst High Intensity Objects (%),[12],2%
same,Population Mitochondria Different-Phenotype (%),[12],28%
same,Population Mitotic Cells (%),[12],64%
same,Population Normal (%),[12],97%
same,Population Tubulin-Different-Phenotype (%),[12],16%
same,Total Cell Count,[12],462

# Reference: ChEMBL document CHEMBL5058577, “EUbOPEN Chemogenomics Library 2 (Multiplex)” (2022)
